pIC50: −log10 of the molar value.
Tests used:
[1] = tested on: SCC-9; experiment: Cytotoxicity against human SCC-9 cells assessed as cell growth inhibition; type: functional, cell-based
Summary of the method: (§1)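 Compounds were dissolved in sterile DMSO as 10 mg ml−1 stocks and tested for in vitro growth inhibition of human cancer cell lines. Doxorubicin was the standard drug and DMSO (0.01%) the vehicle control. IC50 values are reported as means.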

[2] = tested on: SCC-9; experiment: Induction of apoptosis in human SCC-9 cells assessed as live cells at 17 uM incubated for 24 hrs by Annexin V-FITC/PI staining based flow cytometric analysis (reference value: 95.7 %); type: functional
[3] = tested on: CAL-27; experiment: Cell cycle arrest in human CAL-27 cells assessed as accumulation at G0/G1 phase at 10 uM incubated for 24 hrs by flow cytometry (reference value: 77.6 %); type: functional
[4] = tested on: SCC-9; experiment: Induction of apoptosis in human SCC-9 cells assessed as necrotic cells at 34 uM incubated for 24 hrs by Annexin V-FITC/PI staining based flow cytometric analysis (reference value: 0.1 %); type: functional
[5] = tested on: CAL-27; experiment: Cell cycle arrest in human CAL-27 cells assessed as accumulation at S phase at 34 uM incubated for 24 hrs by flow cytometry (reference value: 3.6 %); type: functional
[6] = tested on: CAL-27; experiment: Induction of apoptosis in human CAL-27 cells assessed as necrotic cells at 10 uM incubated for 24 hrs by Annexin V-FITC/PI staining based flow cytometric analysis (reference value: 0.0 %); type: functional
Summary of the method: (§2)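 CAL27 cells were treated with vehicle, doxorubicin or test compounds at 10–63 μM, and apoptosis was assessed by annexin V–FITC/PI staining with flow cytometry. Cells were scored as live, early apoptotic, late apoptotic or necrotic. The vehicle was DMSO (0.01%).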

[7] = tested on: CAL-27; experiment: Cell cycle arrest in human CAL-27 cells assessed as accumulation at S phase at 10 uM incubated for 24 hrs by flow cytometry (reference value: 3.6 %); type: functional
[8] = tested on: SCC-9; experiment: Cell cycle arrest in human SCC-9 cells assessed as accumulation at G0/G1 phase at 34 uM incubated for 24 hrs by flow cytometry (reference value: 70.8 %); type: functional
[9] = tested on: SCC-9; experiment: Cell cycle arrest in human SCC-9 cells assessed as accumulation at G2/M phase at 34 uM incubated for 24 hrs by flow cytometry (reference value: 14.2 %); type: functional
[10] = tested on: CAL-27; experiment: Induction of apoptosis in human CAL-27 cells assessed as late apoptotic cells at 10 uM incubated for 24 hrs by Annexin V-FITC/PI staining based flow cytometric analysis (reference value: 0.1 %); type: functional; summary of the method: as §2
[11] = tested on: SCC-9; experiment: Induction of apoptosis in human SCC-9 cells assessed as necrotic cells at 17 uM incubated for 24 hrs by Annexin V-FITC/PI staining based flow cytometric analysis (reference value: 0.1 %); type: functional
[12] = tested on: CAL-27; experiment: Induction of apoptosis in human CAL-27 cells assessed as late apoptotic cells at 34 uM incubated for 24 hrs by Annexin V-FITC/PI staining based flow cytometric analysis (reference value: 0.1 %); type: functional; summary of the method: as §2
[13] = tested on: A549; experiment: Cytotoxicity against human A549 cells assessed as cell growth inhibition; type: functional, cell-based
Summary of the method: (§3)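 Compounds were dissolved in sterile DMSO as 10 mg ml−1 stocks and tested in vitro for cytotoxicity in a cell-line panel, with DMSO (0.01%) as vehicle control and doxorubicin as standard. Mean IC50 values were reported, and the normal lung epithelial cells were tested up to 100 μM.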

[14] = tested on: CAL-27; experiment: Cell cycle arrest in human CAL-27 cells assessed as accumulation at G2/M phase at 34 uM incubated for 24 hrs by flow cytometry (reference value: 11.9 %); type: functional
[15] = tested on: SCC-9; experiment: Cell cycle arrest in human SCC-9 cells assessed as accumulation at S phase at 34 uM incubated for 24 hrs by flow cytometry (reference value: 14.4 %); type: functional
[16] = tested on: SCC-9; experiment: Induction of apoptosis in human SCC-9 cells assessed as early apoptotic cells at 17 uM incubated for 24 hrs by Annexin V-FITC/PI staining based flow cytometric analysis (reference value: 2.8 %); type: functional
[17] = tested on: SCC-9; experiment: Cell cycle arrest in human SCC-9 cells assessed as accumulation at G2/M phase at 17 uM incubated for 24 hrs by flow cytometry (reference value: 14.2 %); type: functional
[18] = tested on: SCC-9; experiment: Induction of apoptosis in human SCC-9 cells assessed as late apoptotic cells at 17 uM incubated for 24 hrs by Annexin V-FITC/PI staining based flow cytometric analysis (reference value: 1.4 %); type: functional
[19] = tested on: SCC-9; experiment: Cell cycle arrest in human SCC-9 cells assessed as accumulation at G0/G1 phase at 17 uM incubated for 24 hrs by flow cytometry (reference value: 70.8 %); type: functional
[20] = tested on: CAL-27; experiment: Induction of apoptosis in human CAL-27 cells assessed as early apoptotic cells at 34 uM incubated for 24 hrs by Annexin V-FITC/PI staining based flow cytometric analysis (reference value: 0.1 %); type: functional; summary of the method: as §2
[21] = tested on: HCT-15; experiment: Cytotoxicity against human HCT-15 cells assessed as cell growth inhibition; type: functional, cell-based; summary of the method: as §1
[22] = tested on: SCC-9; experiment: Induction of apoptosis in human SCC-9 cells assessed as live cells at 34 uM incubated for 24 hrs by Annexin V-FITC/PI staining based flow cytometric analysis (reference value: 95.7 %); type: functional
[23] = tested on: CAL-27; experiment: Cytotoxicity against human CAL-27 cells assessed as cell growth inhibition; type: functional, cell-based; summary of the method: as §1
[24] = tested on: CAL-27; experiment: Induction of apoptosis in human CAL-27 cells assessed as live cells at 34 uM incubated for 24 hrs by Annexin V-FITC/PI staining based flow cytometric analysis (reference value: 99.8 %); type: functional; summary of the method: as §2
[25] = tested on: SCC-9; experiment: Cell cycle arrest in human SCC-9 cells assessed as accumulation at S phase at 17 uM incubated for 24 hrs by flow cytometry (reference value: 14.4 %); type: functional
[26] = tested on: CAL-27; experiment: Induction of apoptosis in human CAL-27 cells assessed as early apoptotic cells at 10 uM incubated for 24 hrs by Annexin V-FITC/PI staining based flow cytometric analysis (reference value: 0.1 %); type: functional; summary of the method: as §2
[27] = tested on: CAL-27; experiment: Cell cycle arrest in human CAL-27 cells assessed as accumulation at G0/G1 phase at 34 uM incubated for 24 hrs by flow cytometry (reference value: 77.6 %); type: functional
[28] = tested on: SCC-9; experiment: Induction of apoptosis in human SCC-9 cells assessed as early apoptotic cells at 34 uM incubated for 24 hrs by Annexin V-FITC/PI staining based flow cytometric analysis (reference value: 2.8 %); type: functional
[29] = tested on: CAL-27; experiment: Induction of apoptosis in human CAL-27 cells assessed as necrotic cells at 34 uM incubated for 24 hrs by Annexin V-FITC/PI staining based flow cytometric analysis (reference value: 0.0 %); type: functional
[30] = tested on: CAL-27; experiment: Cell cycle arrest in human CAL-27 cells assessed as accumulation at G2/M phase at 10 uM incubated for 24 hrs by flow cytometry (reference value: 11.9 %); type: functional
[31] = tested on: CAL-27; experiment: Induction of apoptosis in human CAL-27 cells assessed as live cells at 10 uM incubated for 24 hrs by Annexin V-FITC/PI staining based flow cytometric analysis (reference value: 99.8 %); type: functional; summary of the method: as §2
[32] = Cytotoxicity against human BEAS-2B cells assessed as cell growth inhibition; type: toxicity, cell-based; summary of the method: as §3
[33] = tested on: MCF7; experiment: Cytotoxicity against human MCF7 cells assessed as cell growth inhibition; type: functional, cell-based; summary of the method: as §1
[34] = tested on: SCC-9; experiment: Induction of apoptosis in human SCC-9 cells assessed as late apoptotic cells at 34 uM incubated for 24 hrs by Annexin V-FITC/PI staining based flow cytometric analysis (reference value: 1.4 %); type: functional

Compound: COc1c(O)c(CN2CCN(CC(=O)Nc3nc(-c4ccccc4)cs3)CC2)c2c(c1O)C1O[C@H](CO)[C@@H](O)[C@H](O)C1OC2=O (some centres undefined)
- pIC50 [1]: 4.46
- Activity [2]: 28%
- Activity [3]: 87.4%
- Activity [4]: 1.8%
- Activity [5]: 4.1%
- Activity [6]: 2%
- Activity [7]: 2.9%
- Activity [8]: 73.6%
- Activity [9]: 10.3%
- Activity [10]: 2.2%
- Activity [11]: 1.3%
- Activity [12]: 4.8%
- pIC50 [13]: < 4.00
- Activity [14]: 10.8%
- Activity [15]: 12.6%
- Activity [16]: 28.8%
- Activity [17]: 11.8%
- Activity [18]: 42%
- Activity [19]: 71%
- Activity [20]: 2.2%
- pIC50 [21]: 4.16
- Activity [22]: 20.2%
- pIC50 [23]: 4.68
- Activity [24]: 88.7%
- Activity [25]: 16.5%
- Activity [26]: 1.2%
- Activity [27]: 85.6%
- Activity [28]: 32.4%
- Activity [29]: 4.3%
- Activity [30]: 10.6%
- Activity [31]: 94.5%
- pIC50 [32]: < 4.00
- pIC50 [33]: < 4.00
- Activity [34]: 45.6%

Source: ChEMBL document CHEMBL5108039, “Piperazine tethered bergenin heterocyclic hybrids: design, synthesis, anticancer activity, and molecular docking studies” (RSC Med Chem, 2022)
